Bioassay records as filed in PubChem.
TRPC4 PAM: positive allosteric modulators of TRPC4, primary screen, cell-based, mouse TRPC4beta, HEK293 mu-opioid, Fluo-4 calcium; Short transient receptor potential channel 4 (Mus musculus), Q9QUQ5; DAMGO EC20, Fluo-4 Ca2+ flux; hits give high values; 310,000 compounds, 0.42% hits; B-score at 10 µM;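 active = B-score of calcium response area above 5 SD of library B-scores, with initial fluorescence ratio within 5 SD of library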
Target sequence (Q9QUQ5 whole entry, looked up): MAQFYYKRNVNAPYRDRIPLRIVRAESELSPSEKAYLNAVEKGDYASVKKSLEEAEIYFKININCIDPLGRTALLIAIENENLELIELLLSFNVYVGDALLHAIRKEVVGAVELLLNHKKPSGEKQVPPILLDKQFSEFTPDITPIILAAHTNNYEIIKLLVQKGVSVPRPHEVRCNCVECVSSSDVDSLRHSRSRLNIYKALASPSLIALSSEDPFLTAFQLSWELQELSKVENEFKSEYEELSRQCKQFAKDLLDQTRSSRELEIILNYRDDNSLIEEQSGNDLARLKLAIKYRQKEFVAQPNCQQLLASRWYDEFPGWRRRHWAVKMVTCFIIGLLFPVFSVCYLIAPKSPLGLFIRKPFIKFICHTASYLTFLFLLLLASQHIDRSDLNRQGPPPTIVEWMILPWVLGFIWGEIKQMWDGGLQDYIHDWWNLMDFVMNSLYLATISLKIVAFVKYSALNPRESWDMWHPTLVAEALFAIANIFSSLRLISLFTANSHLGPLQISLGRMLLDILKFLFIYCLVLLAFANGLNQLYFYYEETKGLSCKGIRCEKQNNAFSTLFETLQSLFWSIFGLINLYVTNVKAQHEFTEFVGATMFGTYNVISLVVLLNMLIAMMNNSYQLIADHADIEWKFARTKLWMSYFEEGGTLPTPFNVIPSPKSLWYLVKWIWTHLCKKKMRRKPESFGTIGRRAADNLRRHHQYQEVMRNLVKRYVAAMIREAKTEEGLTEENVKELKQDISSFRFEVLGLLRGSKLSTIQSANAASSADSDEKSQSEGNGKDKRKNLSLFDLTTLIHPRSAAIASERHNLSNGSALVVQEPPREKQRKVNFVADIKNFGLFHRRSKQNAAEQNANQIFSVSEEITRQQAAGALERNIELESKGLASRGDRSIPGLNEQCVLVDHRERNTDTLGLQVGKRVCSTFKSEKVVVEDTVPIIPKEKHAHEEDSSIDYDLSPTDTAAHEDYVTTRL
TRPC6 act: mouse TRPC6 channel activators, primary screen, cell-based, HEK293, membrane potential dye. HEK293-TRPC6 membrane potential dye fluorescence; hits give high values. Short transient receptor potential channel 6 (Mus musculus), Q61143. 310,000 compounds, 0.13% hits. B-score at 10 µM;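 active = B-score of the integrated fluorescence ratio above library mean plus 3 SD, and starting fluorescence ratio within library mean plus 5 SD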;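 also: higher score means more depolarization so channel activation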
TRPC4 inh: inhibitors of mouse TRPC4 channel, primary screen, Fluo4 calcium, HEK293 TRPC4beta/mu-opioid cells | Short transient receptor potential channel 4 (Mus musculus), Q9QUQ5 | DAMGO-evoked Fluo4 calcium flux; hits give low values | B-score at 10 µM | 300,000 compounds, 0.39% hits | AID 2247, 2010;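 active = B-score over 3 SD under the library average, no early fluorescence shift, positive overall ratio signal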
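Assay system – HEK293 line stably carrying TRPC4beta and mu-opioid receptor · Doses – single dose · Detection – Fluo4 calcium-dye fluorescence, kinetic read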
TRPC4 act: activators of mouse TRPC4 channel, primary screen, Fluo4 calcium, HEK293 TRPC4beta/mu-opioid cells | Short transient receptor potential channel 4 (Mus musculus), Q9QUQ5 | Fluo4 calcium fluorescence; hits give high values | B-score at 10 µM | 310,000 compounds, 0.49% hits;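 active = B-score above 5 SD of library B-scores, and initial fluorescence ratio not above library mean plus 5 SD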;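 also: positive B-score marks a calcium rise read as TRPC4 activation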
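Assay system: HEK293 stable line with TRPC4beta plus mu-opioid receptor; schedule: 45 min room-temperature Fluo4 loading, 110 s read; technique: kinetic Fluo4 calcium fluorescence; evaluation: integrated baseline-normalised fluorescence ratio, converted to per-well B score; controls: buffer (low) and maximal DAMGO (high)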
DNA FID counter: compounds displacing fluorescent DNA intercalator, primary screen, artefact control for HCV NS3 helicase inhibitor project, biochemical, FID fluorescence. DNA fluorescent intercalator displacement. inhibition, % at 7.9 µM. AID 1845, 2009. 290,000 compounds, 0.17% hits; in the data active = inhibition above about 37%;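 also: higher means more ethidium bromide displaced from hairpin DNA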
TRPC6 inhibitor: mouse TRPC6 channel inhibitors, primary screen, cell-based, HEK293, membrane potential dye | 310,000 compounds, 1.1% hits | B-score at 10 µM | ACh-evoked depolarization; hits give low values;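 active = B-score under library mean minus 3 SD, initial fluorescence not abnormally high, positive integrated signal ratio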;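 also: B-score derived from integrated fluorescence ratio over the kinetic read; more negative B-score means stronger inhibition of depolarization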
TRPC4 spec 2: second check of whether TRPC6 inhibitors also affect mouse TRPC4 | shares compounds with TRPC6 inhibitor | AID 2776 | 920 compounds, 42% hits | inhibition, % at 10 µM | HEK293 TRPC4/MOR, membrane potential dye fluorescence; channel activated by saturating DAMGO dose;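 active = compounds whose fluorescence signal differed from control wells by over 3 SD, either direction, in both duplicate plates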
TRPC4 spec: mouse TRPC4 modulation by TRPC6 hits, confirmation, selectivity assay for TRPC6 inhibitor project, cell-based, HEK293 TRPC4/mu-opioid, membrane potential dye. 920 compounds, 61% hits. shares compounds with TRPC6 inhibitor. activity change, negative = inhibition, % at 10 µM. membrane potential fluorescence;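 active = rise or fall in signal beyond 3 SD of buffer-only wells in both replicate plates, either sign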;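 also: integrated kinetic ratio of fluorescence range over baseline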
HEK293 MPD ctr 2-1: nonspecific membrane potential effects, parental HEK293, confirmation, counter-screen for TRPC6 inhibitor project, cell-based, second counter screen; shares compounds with TRPC6 inhibitor; AID 2779, 2010; parental HEK293 membrane potential dye fluorescence; maximal acetylcholine challenge after compound addition; 920 compounds, 31% hits; signal change vs control, % at 10 µM;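 active = membrane potential signal moving either way by over 3 SD of the maximum-effect control, in both duplicate plates, meaning non-specific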
HEK293 MPD ctr-1: membrane potential modulation in parental HEK293, confirmation, counter-screen for TRPC6 inhibitor project, cell-based; shares compounds with TRPC6 inhibitor; parental HEK293 membrane potential dye fluorescence; membrane potential signal change, % at 10 µM; 920 compounds, 60% hits; AID 2780, 2010;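 active = membrane potential signal shifting up or down by more than 3 SD of buffer-only wells, on both duplicate plates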
HEK293 MPD ctr-2: parental HEK293 membrane potential modulation, confirmation, counter-screen for TRPC6 modulator project, cell-based; membrane potential signal change, % at 10 µM; shares compounds with TRPC6 inhibitor; 2,400 compounds, 51% hits; membrane potential dye fluorescence;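 active = membrane potential signal moves up or down beyond 5 SD from buffer-only wells, on both duplicate plates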
HEK293 MPD ctr 2-2: second counter-screen for TRPC6 modulators: effect in parental HEK293 cells; shares compounds with TRPC6 inhibitor; membrane potential dye fluorescence; after compound, maximal acetylcholine stimulation; inhibition, % at 10 µM; 2,400 compounds, 14% hits;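 active = membrane potential signal drops by more than 5 SD from the mean control signal, in both duplicate plates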
TRPC4/MOR mod: TRPC4 modulation by TRPC6 hit compounds, confirmation, selectivity assay for TRPC6 modulator project, cell-based, HEK293 TRPC4/mu-opioid, membrane potential dye, mouse | 2,400 compounds, 69% hits | membrane potential fluorescence | shares compounds with TRPC6 inhibitor | AID 488927, 2010 | percent change from control (negative = decrease, positive = increase), % at 10 µM;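 active = membrane potential signal moved up or down beyond 5 SD of buffer control wells, in both duplicate plates, actives on both sides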
TRPC4 ctr inh 2: second selectivity test of TRPC6 modulators against mouse TRPC4; inhibition, % at 10 µM; 2,400 compounds, 55% hits; shares compounds with TRPC6 inhibitor; HEK293 TRPC4/mu-opioid, membrane potential dye fluorescence; stimulated with maximal-effect DAMGO; AID 488928;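 active = drop in membrane potential signal beyond 5 SD of the control wells in both duplicate plates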;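 also: TRPC4 counter screen for TRPC6 hits run under conditions tuned for TRPC6 not TRPC4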
TRPC6 inh conf: mouse TRPC6 channel inhibitors, confirmation, HEK293 cells, membrane potential dye, duplicate; 3,300 compounds, 43% hits; inhibition, % at 10 µM; shares compounds with TRPC6 inhibitor; ACh-evoked depolarization;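 active = fluorescence ratio falls more than 5 SD below the full-stimulation control mean, in both duplicate runs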;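 also: integrated fluorescence ratio of peak minus minimum over baseline after agonist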
TRPC6 act conf: mouse TRPC6 channel activators, confirmation, HEK293 cells, membrane potential dye, duplicate | activation, % at 10 µM | AID 488961, 2010 | HEK293-TRPC6 membrane potential dye fluorescence, FDSS | shares compounds with TRPC6 inhibitor | 2,800 compounds, 11% hits;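 active = ratio signal rise beyond 5 SD above unstimulated control wells' mean, seen in both duplicate runs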
Hits are given with their value. The list is not random: actives were taken first. Their share in the collection is about 2.3%.

What do the screens show for `O=C(c1ccccc1)N1N=C(c2ccccc2O)CC1c1ccccc1` (configuration not stated)?
TRPC4 PAM: inactive; TRPC6 act: inactive; TRPC4 inh: inactive; TRPC4 act: inactive; DNA FID counter: inactive; TRPC6 inhibitor: inactive

What do the screens show for `COCCNc1nc2nonc2nc1N1CCC(N(C)C)C1` (configuration not stated)?
TRPC4 PAM: inactive; TRPC6 act: inactive; TRPC4 inh: inactive; TRPC4 act: inactive; DNA FID counter: inactive; TRPC6 inhibitor: -5.4; HEK293 MPD ctr-2: inactive; HEK293 MPD ctr 2-2: inactive; TRPC4/MOR mod: inactive; TRPC4 ctr inh 2: inactive; TRPC6 inh conf: inactive; TRPC6 act conf: inactive

How did Cc1ccc(-c2csc(N=C(N)N)n2)c(C)c1 do in these assays?
TRPC4 PAM: inactive; TRPC6 act: inactive; TRPC4 inh: inactive; TRPC4 act: inactive; DNA FID counter: inactive; TRPC6 inhibitor: -5.5; HEK293 MPD ctr-2: 94%; HEK293 MPD ctr 2-2: inactive; TRPC4/MOR mod: 12%; TRPC4 ctr inh 2: 52%; TRPC6 inh conf: inactive

What do the screens show for `C=CCc1cccc(/C=N/NC(=O)c2ccc3nc[nH]c3c2)c1O`?
TRPC4 PAM: inactive; TRPC6 act: inactive; TRPC4 inh: inactive; TRPC4 act: inactive; DNA FID counter: inactive; TRPC6 inhibitor: inactive

What do the screens show for `Cc1cc(C)nc(/N=C(\N)Nc2ccc(-c3ccccc3)cc2)n1`?
TRPC4 PAM: inactive; TRPC6 act: inactive; TRPC4 inh: inactive; TRPC4 act: inactive; DNA FID counter: inactive; TRPC6 inhibitor: inactive

What do the screens show for `C=C(C)Cc1c(C)c(C#N)c2nc3ccccc3n2c1NCCCN(C)C`?
TRPC4 PAM: inactive; TRPC6 act: inactive; TRPC4 inh: inactive; TRPC4 act: inactive; DNA FID counter: inactive; TRPC6 inhibitor: -7.2; TRPC4 spec 2: 48%; TRPC4 spec: -16%; HEK293 MPD ctr 2-1: inactive; HEK293 MPD ctr-1: -354%; TRPC6 inh conf: inactive; TRPC6 act conf: inactive

Results for CCn1c(CNC(=O)c2ccccc2Br)nnc1SCC(=O)Nc1nncs1 ?
TRPC4 PAM: inactive; TRPC6 act: inactive; TRPC4 inh: inactive; TRPC4 act: inactive; DNA FID counter: inactive; TRPC6 inhibitor: inactive

How did COC(=O)CSc1nc2sc3c(c2c(=O)n1C1CCCCC1)CCN(C)C3 do in these assays?
TRPC4 PAM: inactive; TRPC6 act: inactive; TRPC4 inh: inactive; TRPC4 act: inactive; DNA FID counter: inactive; TRPC6 inhibitor: -9.4; TRPC4 spec 2: 78%; TRPC4 spec: inactive; HEK293 MPD ctr 2-1: inactive; HEK293 MPD ctr-1: -212%; TRPC6 inh conf: inactive; TRPC6 act conf: inactive

What do the screens show for `CCN(CC)c1ccc(C=C2C(=O)OC3(CCCC3)OC2=O)cc1`?
TRPC4 PAM: inactive; TRPC6 act: 54.1; TRPC4 inh: inactive; TRPC4 act: inactive; DNA FID counter: inactive; TRPC6 inhibitor: inactive; HEK293 MPD ctr-2: 763.0%; HEK293 MPD ctr 2-2: inactive; TRPC4/MOR mod: 116.0%; TRPC4 ctr inh 2: inactive; TRPC6 inh conf: inactive; TRPC6 act conf: 295.0%

How did CCOC(=O)c1cnc2c(C)cccc2c1NCCCN1CCOCC1 do in these assays?
TRPC4 PAM: inactive; TRPC6 act: inactive; TRPC4 inh: inactive; TRPC4 act: inactive; DNA FID counter: 55; TRPC6 inhibitor: -6.8; TRPC4 spec 2: 58%; TRPC4 spec: inactive; HEK293 MPD ctr 2-1: -31%; HEK293 MPD ctr-1: inactive; TRPC6 inh conf: inactive; TRPC6 act conf: inactive

Results for CC(=O)c1c[nH]c2ccc(C)cc2c1=O ?
TRPC4 PAM: inactive; TRPC6 act: inactive; TRPC4 inh: inactive; TRPC4 act: inactive; DNA FID counter: inactive; TRPC6 inhibitor: inactive
